Screens as filed in PubChem BioAssay.
This is a sample that favours compounds with a hit; in the whole collection about 5.7% have one here.
Mdm2 MdmX PPI – inhibitors of human Mdm2/MdmX interaction; O15151+Q00987; AID 485346; SaOS-2 split-luciferase Mdm2/MdmX complementation, luminescence; inhibition, % at 8 µM; hit rate 3% among 330,000;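 active = inhibition of at least 50% at 8 µM in the primary screen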
Target sequence (O15151 whole entry, looked up): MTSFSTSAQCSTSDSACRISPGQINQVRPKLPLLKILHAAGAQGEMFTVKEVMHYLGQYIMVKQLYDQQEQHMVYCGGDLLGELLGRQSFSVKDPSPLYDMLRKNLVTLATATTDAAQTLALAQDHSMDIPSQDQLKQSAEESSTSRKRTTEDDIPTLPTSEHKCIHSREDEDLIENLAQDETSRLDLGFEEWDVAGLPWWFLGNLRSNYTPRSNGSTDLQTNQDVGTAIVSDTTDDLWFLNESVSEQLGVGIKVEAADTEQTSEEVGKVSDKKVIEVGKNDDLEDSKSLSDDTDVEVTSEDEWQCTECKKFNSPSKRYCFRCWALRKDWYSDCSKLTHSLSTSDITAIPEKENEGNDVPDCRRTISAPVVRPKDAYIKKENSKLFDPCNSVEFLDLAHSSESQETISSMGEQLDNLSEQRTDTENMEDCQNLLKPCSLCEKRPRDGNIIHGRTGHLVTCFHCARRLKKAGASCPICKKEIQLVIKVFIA
Target sequence (Q00987 whole entry, looked up): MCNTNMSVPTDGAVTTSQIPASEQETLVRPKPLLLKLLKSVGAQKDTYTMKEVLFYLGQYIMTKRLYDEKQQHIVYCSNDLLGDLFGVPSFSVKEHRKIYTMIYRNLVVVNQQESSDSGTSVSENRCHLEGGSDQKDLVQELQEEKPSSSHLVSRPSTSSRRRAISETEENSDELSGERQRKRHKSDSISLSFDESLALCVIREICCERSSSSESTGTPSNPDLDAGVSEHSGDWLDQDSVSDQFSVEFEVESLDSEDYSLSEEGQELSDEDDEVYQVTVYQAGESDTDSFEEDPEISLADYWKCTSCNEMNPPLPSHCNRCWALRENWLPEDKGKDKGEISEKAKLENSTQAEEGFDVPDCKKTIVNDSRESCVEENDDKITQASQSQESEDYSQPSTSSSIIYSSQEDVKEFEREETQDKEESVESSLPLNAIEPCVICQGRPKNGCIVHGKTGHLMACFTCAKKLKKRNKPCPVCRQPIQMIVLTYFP
SKKanGAS inh – blocks kanamycin growth of S. pyogenes SKKanGAS strain | inhibition, % at 7.5 µM | hit rate 1.3% among 300,000 | AID 1662 | BacTiter-Glo, 6 h;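 active = mean replicate score, as percent of positive control median, at least 50; inconclusive = mean below 50 but one replicate at or above 50; inactive = mean and every replicate below 50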;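 also: strain carries kanamycin resistance gene driven by streptokinase promoter and grows in 40 µg/ml kanamycin; loss of luminescence reflects streptokinase promoter inhibition or plain growth inhibition; 0% = median of DMSO wells and 100% = positive control at its reference dose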
CSC inhib – blocks cancer stem cells. cancer stem cell-like cells viability, luminescence. inhibition, % at 7.5 µM. hit rate 1.1% among 300,000. AID 2717; in the data active = inhibition above about 75%; inconclusive = no clear call, values can overlap the other calls; tested in HMLE shEcad cells
T cruzi inh – T. cruzi replication inhibition. T. cruzi beta-gal in NIH3T3, luminescence, 90 h. inhibition, % (concentration not given with the values). hit rate 1.4% among 300,000. AID 1885;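 active = mean inhibition across valid replicates above about 55%, limit read from the data; inconclusive = mean below that limit but half or more replicates reach it; inactive = mean below it, under half of replicates reach it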;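 also: signal also drops with host cell toxicity which is not excluded here; 0% = plate median of DMSO wells and 100% = zero luminescence signal; higher percent means less beta-gal luminescence so fewer parasites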
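Assay system: NIH/3T3 fibroblasts plus reporter T. cruzi. Amount: NIH/3T3 cells, 5,000 per well. Buffer or medium: DMEM, 2% fetal bovine serum. Doses: compound pinned at 50 nL/well, DMSO. Schedule: ≥90 h infection period, 3 h prior cell attachment. Signal: luminescent β-galactosidase signal after 60 min lysis. Read-out: parasite load inhibition, %.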
Beta apoptosis – blocks beta cell apoptosis; INS-1E cytokine-induced death, ATP luminescence, 48 h; percent of positive-control rescue, neutral wells zero; protection from apoptosis, % (no concentration beside the values); hit rate 0.8% among 300,000;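 active = Every replicate reaches about 75%, or at least half do and their mean reaches it too, limit read from the data; inconclusive = At least half of replicates reach the limit but their mean does not; inactive = Under half of replicates reach the limit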;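 also: 0% = cytokine-treated negative control wells and 100% = positive control rescue; higher means more ATP so stronger rescue from cytokine killing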
Calb FLC – C. albicans growth modulation with fluconazole | C. albicans CaCi-2 (fluconazole-resistant clinical isolate) + fluconazole, Alamar Blue growth, 48 h | growth inhibition, % (test concentration not listed) | hit rate 0.57% among 300,000;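 active = growth inhibition above about 58% in most replicates, limit read from the data, passing the limit was not always enough; inconclusive = exactly half the replicates above a set limit; inactive = most replicates below a set limit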;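 also: all wells also contain fluconazole at 8 µg/ml as a sub-toxic cotreatment; 0% = median of DMSO wells and 100% = median of geldanamycin control wells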
Mdm2 MdmX conf – human Mdm2/MdmX binding inhibition, confirmed | shares compounds with Mdm2 MdmX PPI | luminescent assay | inhibition, % at 8 µM | hit rate 55% among 10,000 | AID 489028; in the data active = inhibition above about 40%
FLuc counter – inhibits full-length luciferase, flagging false Mdm2/MdmX hits. inhibition, % at 8 µM. AID 504607. SaOS-2 full-length luciferase counterscreen, luminescence. hit rate 77% among 6,200. shares compounds with Mdm2 MdmX PPI;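 active = mean inhibition at 8 µM reaching about 37%, which flags the compound as non-specific, limit read from the data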;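 also: p53-null SaOS-2 cells with luciferase driven by a doxycycline-inducible promoter; compound on cells about two nights before reading with doxycycline added after day one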
* marks the source's active call; other numbers are inactive results; ? = inconclusive; nt = not tested or not shown; + = active, no number.

SMILES	Mdm2 MdmX PPI	SKKanGAS inh	CSC inhib	T cruzi inh	Beta apoptosis	Calb FLC	Mdm2 MdmX conf	FLuc counter
Cc1cc(NC(=O)COC(=O)c2cnccn2)ccc1Br	16	nt	-12	nt	-4	nt	nt	nt
CCCCCCc1cc2cc(S(=O)(=O)c3ccc(F)cc3)c(=O)oc2cc1O	57*	12	30	-3	3	-3	51*	85*
C=CCC[C@@H](Cc1ccc(F)cc1)C(=O)OC[C@@H](Cc1c[nH]c2ccccc12)NC(=O)[C@@H](CC=C)CC(=O)N(CCO)Cc1ccccc1	93*	nt	?	nt	-3	nt	27	nt
O=C(NCc1ccco1)C(c1ccccc1)N(Cc1ccccc1)C(=O)Cn1nnc2ccccc21 (stereo not drawn)	7	4	-4	6	-6	-3	nt	nt
COC(=O)C1=C(C)N(Cc2ccccc2)C(=NCc2cc(OC)c(OC)c(OC)c2)N[C@H]1c1cccc(F)c1	62*	8	-2	22	-4	-5	22	nt
COCCN(C(=O)/C=C/c1ccccc1)c1nnc(-c2cccnc2)s1	39	2	10	-9	1	19	nt	nt
O=C(Nc1ccc(Cl)c(C(F)(F)F)c1)c1ccncc1	12	5	-8	-5	2	-7	nt	nt
COc1cccc(OCC(=O)NNC(=S)Nc2ccc(Cl)cc2Cl)c1	-24	0	-5	8	-2	68	nt	nt
N=c1c(C(=O)NC2CCCCC2)cc2c(=O)n3ccccc3nc2n1Cc1ccco1	56*	5	nt	22	-1	-1	44*	33
Cc1ccc(C(=O)O/N=C(\N)c2ccc(Br)cc2)cc1	98*	-6	-4	15	0	1	29	nt
CCCOC(=O)c1ccc(Oc2c(-c3ccc(OCC)cc3O)n[nH]c2C)cc1	71*	62*	137*	4	37	-20	11	nt
O=[N+]([O-])c1ccc(/C=N/Nc2nc(N3CCOCC3)nc(N3CCOCC3)n2)cc1	15	-1	-7	-8	-2	-3	nt	nt
Cc1ccc(C(O)(c2ccccc2)c2ccccc2C(C)N(C)C)c(C)c1 (stereo not drawn)	62*	3	21	22	-13	37	25	nt
Cc1nc2nc(SCc3ccccc3)[nH]n2c(=O)c1CCC(C)C	-2	18	2	5	-3	1	nt	nt
O=C(Nc1ccc(Oc2ccc(NC(=O)Nc3ccccc3Cl)cc2)cc1)Nc1ccccc1Cl	54*	3	40	27	54	-13	41*	47*
Cc1ccc(N=Nc2c(N)[nH]n3c(=O)cc(-c4ccccc4)nc23)cc1	50	nt	nt	nt	6	-28	nt	nt
Cc1ccc(Nc2nc(N3CCOCC3)c3ccccc3n2)cc1	32	-3	-9	26	22	-17	nt	nt
CCCCn1c(N)c(N(Cc2ccccc2OC)C(=O)CN2C(=O)NC3(CCCC3)C2=O)c(=O)[nH]c1=O	4	-10	2	-2	0	nt	nt	nt
COc1ccc(S(=O)(=O)Nc2cccc(-c3ccc4nncn4n3)c2)cc1F	50*	2	54	-14	-2	-22	66*	61*
CCN(CC(=O)Nc1ccc(NC(C)=O)cc1)C(=O)C1(c2ccccc2)CC1	-38	nt	nt	nt	4	nt	nt	nt
O=C(c1cccn2c(=O)c3cc(Br)ccc3nc12)N1CCN(c2ccccn2)CC1	-25	nt	-10	nt	nt	nt	nt	nt
Clc1ccc(-c2nnc(Sc3nc4ccccc4o3)c3ccccc23)cc1	61*	-4	67	2	7	26	18	nt
COCCOC(=O)c1[nH]c2c(c1C)C(=O)CC(c1cccs1)C2 (stereo not drawn)	nt	-3	nt	8	nt	0	nt	nt
COC(=O)c1ccc(NC(=O)C(=O)c2cn(CC(=O)N3CCOCC3)c3ccccc23)cc1	55*	-7	-6	-10	3	7	0	nt
CN1CCN(CCCNC(=O)c2ccc(/C=C3\Oc4ccccc4N(Cc4ccccc4F)C3=O)cc2)CC1	92*	4	13	25	5	32	12	nt
SMILES	Mdm2 MdmX PPI	SKKanGAS inh	CSC inhib	T cruzi inh	Beta apoptosis	Calb FLC	Mdm2 MdmX conf	FLuc counter
COc1cccc(N2CCN(Cc3nc(N)nc(Nc4ccccc4)n3)CC2)c1	-14	34	-9	-8	-5	51	nt	nt
Cc1ccc(S(=O)(=O)c2c(C)nn(C(C)(C)C)c2OC(=O)C2CCCC2)cc1	70*	2	33	12	-12	-4	24	nt
Cc1ccc(OC(F)F)c(NC(=O)Nc2cccc(C(F)(F)F)c2)c1	88*	39	5	55*	66	-27	59*	24
Oc1cc(Nc2ccccc2)cc2cccnc12	67*	nt	nt	nt	36	nt	31	nt
COc1ccc2oc(C(=O)Nc3ccc(S(=O)(=O)N(C)C4CCN(C)CC4)cc3)c(C)c2c1	96*	-1	8	60*	24	10	46*	47*
Cc1cc(NC(=O)COC(=O)CCNS(=O)(=O)c2cccc(C(F)(F)F)c2)no1	5	-4	-16	-1	-1	-8	nt	nt
O=C(Nc1ccc(-n2cnnn2)cc1)c1cccc(S(=O)(=O)N2CCCC2)c1	28	nt	nt	nt	-2	nt	nt	nt
O=C1CCCC2=C1C1c3ccccc3C(=O)N1c1ccc(C(=O)c3ccccc3)cc1N2 (stereo not drawn)	56*	23	-2	9	2	21	42*	67*
Cc1ccccc1NC(=O)COC(=O)CCc1nc2ccccc2c(=O)[nH]1	1	-12	-1	-3	-3	-5	nt	nt
O=[N+]([O-])c1ccc(Sc2ccccn2)nc1	-13	7	-8	3	-3	16	nt	nt
COc1ccc(CCn2c(SCC(=O)Nc3cc(C)on3)nc3ccccc3c2=O)cc1OC	59*	17	-10	0	-11	3	24	nt
Cc1ccc2nc(-c3ccccc3)cc(C(=O)N(C)CC(=O)Nc3ccccc3Br)c2c1	53*	3	nt	47	9	3	28	nt
CCN(CC)CCn1c2ccccc2c2nc3ccc([N+](=O)[O-])cc3cc21	78*	34	40	43	35	4	77*	57*
Cc1nn(Cc2ccc(Cl)cc2Cl)c(C)c1NC(=O)c1ccc(COc2cc(Cl)ccc2Cl)o1	58*	19	4	59*	7	8	-4	nt
CC1CC(C)CN(S(=O)(=O)c2ccc(F)c(C(=O)Nc3ccc(Cl)cc3F)c2)C1 (stereo not drawn)	52*	-5	nt	-1	nt	-6	12	nt
O=C(COC(=O)CCc1ccccc1)NNC(=O)c1ccccc1	17	nt	-7	nt	-5	nt	nt	nt
CCc1nn(CC(=O)NC(C)CCc2ccccc2)c(=O)c2cc3cc(F)ccc3n12 (stereo not drawn)	55*	7	15	13	9	15	11	nt
COc1c(Cl)cc(Cl)cc1C(=O)Nc1ccc(C(=O)O)cc1	-40	-7	-12	-28	0	36	nt	nt
